Experimental data as given in ChEMBL document CHEMBL1121365, “N,N'-Dialkylbis(dichlorophenyl)ethylenediamines and -imidazolidines: relationship between structure and estradiol receptor affinity” (J Med Chem, 1980).

Legend:
[1] = biological target: T1, Estrogen receptor (Rattus norvegicus) (UniProt P06211+Q62986); experiment: In vitro association constant when complexed with the Estrogen receptor in Sprague-Dawley rat; Inhibition less than 10% at a ratio of [3H]estradiol/substance of 10e-4 M; type: protein assay
[2] = biological target: T2, Estrogen receptor (Mus musculus) (UniProt O08537+P19785); experiment: Uterotrophic effect in immature mice as uterine dry weight(mg) relative to body weight(g) at 100 ug/day dose; type: functional, tissue-based; conditions: Uterus
Procedure, shortened: (§1)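 Dorfman uterine weight test for estrogenic and antiestrogenic properties. Compounds were dissolved in arachis oil and given sc. Other details are in an earlier paper.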

[3] = biological target: T1, Estrogen receptor (Rattus norvegicus); experiment: In vitro affinity for rat Estrogen receptor; type: protein assay
[4] = biological target: T2, Estrogen receptor (Mus musculus); experiment: (§2) Uterotrophic effect in immature mice as uterine dry weight(mg) relative to body weight(g) at 1000 ug/day dose; type: functional, tissue-based; conditions: Uterus; procedure, shortened: as §1
[5] = biological target: T2, Estrogen receptor (Mus musculus); experiment: (§3) Uterotrophic effect in immature mice as uterine dry weight(mg) relative to body weight(g) at 0 ug/day dose; type: functional, tissue-based; conditions: Uterus; procedure, shortened: as §1
[6] = biological target: T2, Estrogen receptor (Mus musculus); experiment: (§4) Uterotrophic effect in immature mice as uterine dry weight(mg) relative to body weight(g) at 500 ug/day dose; type: functional, tissue-based; conditions: Uterus; procedure, shortened: as §1
[7] = biological target: T2, Estrogen receptor (Mus musculus); experiment: (§5) Uterotrophic effect in immature mice as uterine dry weight(mg) relative to body weight(g) at 2500 ug/day dose; type: functional, tissue-based; conditions: Uterus; procedure, shortened: as §1
[8] = biological target: T2, Estrogen receptor (Mus musculus); experiment: as §4; type: functional, tissue-based; conditions: Uterus; remark: listed apart in the source
Procedure, shortened: (§6)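 Dorfman uterine weight test for estrogenic and antiestrogenic activity. Compounds were dissolved in arachis oil and given subcutaneously. Uterine weight was the read-out.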

[9] = biological target: T2, Estrogen receptor (Mus musculus); experiment: as §2; type: functional, tissue-based; conditions: Uterus, in the assay text read “100 ug/day” for “1000 ug/day”; procedure, shortened: as §6
[10] = biological target: T2, Estrogen receptor (Mus musculus); experiment: as §3; type: functional, tissue-based; conditions: Uterus; procedure, shortened: as §6; remark: listed apart in the source
[11] = biological target: T2, Estrogen receptor (Mus musculus); experiment: Uterotrophic effect in immature mice as uterine dry weight(mg) relative to body weight(g) at 5000 ug/day dose; type: functional, tissue-based; conditions: Uterus; procedure, shortened: as §6
[12] = biological target: T2, Estrogen receptor (Mus musculus); experiment: as §5; type: functional, tissue-based; conditions: Uterus; procedure, shortened: as §6; remark: listed apart in the source
[13] = biological target: T2, Estrogen receptor (Mus musculus); experiment: Uterotrophic effect in immature mice as uterine dry weight(mg) relative to body weight(g) at 400 ug/day dose; type: functional, tissue-based; conditions: Uterus; procedure, shortened: as §6
[14] = biological target: T2, Estrogen receptor (Mus musculus); experiment: Uterotrophic effect in immature mice as uterine dry weight(mg) relative to body weight(g) at 24 ug/day dose; type: functional, tissue-based; conditions: Uterus; procedure, shortened: as §6
[15] = biological target: T2, Estrogen receptor (Mus musculus); experiment: Uterotrophic effect in immature mice as uterine dry weight(mg) relative to body weight(g) at 2400 ug/day dose; type: functional, tissue-based; conditions: Uterus; procedure, shortened: as §6
[16] = biological target: T2, Estrogen receptor (Mus musculus); experiment: Uterotrophic effect in immature mice as uterine dry weight(mg) relative to body weight(g) at 80 ug/day dose; type: functional, tissue-based; conditions: Uterus; procedure, shortened: as §6
[17] = biological target: T2, Estrogen receptor (Mus musculus); experiment: Uterotrophic effect in immature mice as uterine dry weight(mg) relative to body weight(g) at 20 ug/day dose; type: functional, tissue-based; conditions: Uterus; procedure, shortened: as §6

T2 sequence (O08537 whole entry, looked up): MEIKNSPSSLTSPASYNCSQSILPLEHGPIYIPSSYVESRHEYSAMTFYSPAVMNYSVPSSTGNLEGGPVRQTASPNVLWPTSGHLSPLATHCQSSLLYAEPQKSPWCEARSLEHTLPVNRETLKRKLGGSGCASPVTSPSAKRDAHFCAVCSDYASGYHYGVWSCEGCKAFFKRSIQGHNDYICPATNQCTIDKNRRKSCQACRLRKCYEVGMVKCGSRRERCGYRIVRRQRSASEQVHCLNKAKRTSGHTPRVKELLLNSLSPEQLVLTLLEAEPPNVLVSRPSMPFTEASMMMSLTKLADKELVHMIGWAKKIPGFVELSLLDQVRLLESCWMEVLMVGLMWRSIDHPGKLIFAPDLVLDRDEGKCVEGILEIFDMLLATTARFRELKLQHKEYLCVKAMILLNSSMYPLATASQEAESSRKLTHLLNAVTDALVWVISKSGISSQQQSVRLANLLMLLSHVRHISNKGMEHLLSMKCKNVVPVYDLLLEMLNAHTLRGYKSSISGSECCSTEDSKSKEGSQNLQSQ
T2 sequence (P19785 whole entry, looked up): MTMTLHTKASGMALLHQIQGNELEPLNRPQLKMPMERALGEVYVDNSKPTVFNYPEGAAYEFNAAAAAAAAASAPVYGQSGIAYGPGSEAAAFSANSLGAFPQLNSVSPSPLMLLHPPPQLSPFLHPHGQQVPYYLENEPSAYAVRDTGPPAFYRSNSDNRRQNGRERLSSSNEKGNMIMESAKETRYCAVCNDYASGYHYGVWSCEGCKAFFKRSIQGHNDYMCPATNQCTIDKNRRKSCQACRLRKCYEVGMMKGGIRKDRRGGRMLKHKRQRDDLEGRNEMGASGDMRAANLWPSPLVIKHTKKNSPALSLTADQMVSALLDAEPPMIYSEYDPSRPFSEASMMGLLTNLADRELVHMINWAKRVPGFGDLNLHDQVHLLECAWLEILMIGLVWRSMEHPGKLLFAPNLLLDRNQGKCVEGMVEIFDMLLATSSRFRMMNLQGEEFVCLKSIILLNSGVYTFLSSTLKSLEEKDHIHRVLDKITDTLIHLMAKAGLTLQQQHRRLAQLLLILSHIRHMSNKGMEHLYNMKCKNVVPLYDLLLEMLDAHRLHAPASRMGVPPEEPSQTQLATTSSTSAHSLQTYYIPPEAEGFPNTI

Row | SMILES | inhibition [1] [%] | Ka [3] | other results
1 | CCN1CN(CC)C(c2cc(Cl)cc(Cl)c2)C1c1cc(Cl)cc(Cl)c1 (cis isomer) | < 10 | – | –
2 | CCCCNC(c1ccc(Cl)c(Cl)c1)C(NCCCC)c1ccc(Cl)c(Cl)c1 (stereo in doubt; 2k (d,l)) | < 10 | – | –
3 | CCNC(c1c(Cl)cccc1Cl)C(NCC)c1c(Cl)cccc1Cl (stereo in doubt) | – | 670000 | Effect [2]: 22.7; Effect [4]: 27.4; Effect [5]: 12.8; Effect [6]: 23.5; Effect [7]: 35.6
4 | CCCN1CN(CCC)C(c2c(Cl)cccc2Cl)C1c1c(Cl)cccc1Cl (stereo in doubt) | – | 320000 | Effect [8]: 16.2; Effect [9]: 17.7; Effect [10]: 12.8; Effect [11]: 24.5; Effect [12]: 19.7
5 | CNC(c1ccc(Cl)cc1Cl)C(NC)c1ccc(Cl)cc1Cl (stereo in doubt; 2a (d,l)) | < 10 | – | –
6 | CCCNC(c1ccc(Cl)cc1Cl)C(NCCC)c1ccc(Cl)cc1Cl (stereo in doubt) | < 10 | – | –
7 | CCNC(c1cc(Cl)cc(Cl)c1)C(NCC)c1cc(Cl)cc(Cl)c1 (stereo in doubt; 21 (d,l)) | < 10 | – | –
8 | CCN1CN(CC)C(c2ccc(Cl)cc2Cl)C1c1ccc(Cl)cc1Cl (trans isomer) | < 10 | – | –
9 | CCCCNC(c1ccc(Cl)c(Cl)c1)C(NCCCC)c1ccc(Cl)c(Cl)c1 (stereo in doubt) | < 10 | – | –
10 | CCCCN1CN(CCCC)C(c2c(Cl)cccc2Cl)C1c1c(Cl)cccc1Cl (stereo in doubt; trans) | < 10 | – | –
11 | CNC(c1c(Cl)cccc1Cl)C(NC)c1c(Cl)cccc1Cl (stereo in doubt; 2e (d,l)) | – | 140000 | –
12 | CCCCN1CN(CCCC)C(c2c(Cl)cccc2Cl)C1c1c(Cl)cccc1Cl (stereo in doubt; cis) | < 10 | – | –
13 | CNC(c1ccc(Cl)cc1Cl)C(NC)c1ccc(Cl)cc1Cl (stereo in doubt) | < 10 | – | –
14 | CCCCNC(c1c(Cl)cccc1Cl)C(NCCCC)c1c(Cl)cccc1Cl (stereo in doubt; 2h (d,l)) | < 10 | – | –
15 | CCN1CN(CC)C(c2c(Cl)cccc2Cl)C1c1c(Cl)cccc1Cl (trans isomer) | – | 200000 | Effect [10]: 14.9; Effect [13]: 38.1; Effect [14]: 22.8; Effect [15]: 46.2; Effect [16]: 24.2
16 | CCCCNC(c1ccc(Cl)cc1Cl)C(NCCCC)c1ccc(Cl)cc1Cl (stereo in doubt; 2d (d,l)) | < 10 | – | –
17 | CN1CN(C)C(c2c(Cl)cccc2Cl)C1c1c(Cl)cccc1Cl (stereo in doubt; trans) | – | 480000 | –
18 | CCNC(c1cc(Cl)cc(Cl)c1)C(NCC)c1cc(Cl)cc(Cl)c1 (stereo in doubt) | < 10 | – | –
19 | CCN1CN(CC)C(c2cc(Cl)cc(Cl)c2)C1c1cc(Cl)cc(Cl)c1 (trans isomer) | < 10 | – | –

Row | SMILES | inhibition [1] [%] | Ka [3] | other results
20 | CCNC(c1ccc(Cl)cc1Cl)C(NCC)c1ccc(Cl)cc1Cl (stereo in doubt; 2b (d,l)) | < 10 | – | –
21 | CCNC(c1ccc(Cl)c(Cl)c1)C(NCC)c1ccc(Cl)c(Cl)c1 (stereo in doubt; 2i (d,l)) | < 10 | – | –
22 | CCCCNC(c1ccc(Cl)cc1Cl)C(NCCCC)c1ccc(Cl)cc1Cl (stereo in doubt) | < 10 | – | –
23 | CCCNC(c1c(Cl)cccc1Cl)C(NCCC)c1c(Cl)cccc1Cl (stereo in doubt; 2g (d,l)) | – | 830000 | Effect [8]: 27.1; Effect [9]: 19.6; Effect [10]: 12.9; Effect [17]: 15.5
24 | CCNC(c1ccc(Cl)cc1Cl)C(NCC)c1ccc(Cl)cc1Cl (stereo in doubt) | < 10 | – | –
25 | CCCNC(c1c(Cl)cccc1Cl)C(NCCC)c1c(Cl)cccc1Cl (stereo in doubt) | – | 2.3e+06 | Effect [8]: 22.6; Effect [9]: 17.5; Effect [10]: 12.9; Effect [17]: 14.8; Effect [12]: 31.3
26 | CC[C@H](c1ccc(O)cc1)[C@@H](CC)c1ccc(O)cc1 | – | 8.3e+08 | –
27 | CNC(c1c(Cl)cccc1Cl)C(NC)c1c(Cl)cccc1Cl (stereo in doubt) | – | 91000 | –
28 | CCCNC(c1ccc(Cl)cc1Cl)C(NCCC)c1ccc(Cl)cc1Cl (stereo in doubt; 2c (d,l)) | < 10 | – | –
29 | CCCN1CN(CCC)C(c2c(Cl)cccc2Cl)C1c1c(Cl)cccc1Cl (trans isomer) | – | 1.6e+06 | Effect [8]: 28; Effect [9]: 21.4; Effect [10]: 12.9; Effect [17]: 19.6; Effect [12]: 43
30 | CN1CN(C)C(c2c(Cl)cccc2Cl)C1c1c(Cl)cccc1Cl (stereo in doubt; cis) | – | 180000 | –
31 | CCNC(c1ccc(Cl)c(Cl)c1)C(NCC)c1ccc(Cl)c(Cl)c1 (stereo in doubt) | < 10 | – | –
32 | CCN1CN(CC)C(c2ccc(Cl)cc2Cl)C1c1ccc(Cl)cc1Cl (stereo in doubt) | < 10 | – | –
33 | CCN1CN(CC)C(c2ccc(Cl)c(Cl)c2)C1c1ccc(Cl)c(Cl)c1 (stereo in doubt) | < 10 | – | –
34 | CCN1CN(CC)C(c2c(Cl)cccc2Cl)C1c1c(Cl)cccc1Cl (cis isomer) | – | 200000 | Effect [8]: 19.7; Effect [9]: 17.1; Effect [10]: 12.8; Effect [12]: 22.3
35 | CCN1CN(CC)C(c2ccc(Cl)c(Cl)c2)C1c1ccc(Cl)c(Cl)c1 (trans isomer) | < 10 | – | –
36 | CCCCNC(c1c(Cl)cccc1Cl)C(NCCCC)c1c(Cl)cccc1Cl (stereo in doubt) | < 10 | – | –
37 | CCNC(c1c(Cl)cccc1Cl)C(NCC)c1c(Cl)cccc1Cl (stereo in doubt; 2f (d,l)) | – | 130000 | –
